The record followed here is ChEMBL document CHEMBL1166011, “A bastadin with potent and selective delta-opioid receptor binding affinity from the Australian sponge Ianthella flabelliformis” (J Nat Prod, 2010).

Activity calls are given as the source filed them. The rule behind the calls is not given here.

For test [1], the species on record is Cavia porcellus. The test can be described thus: Displacement of [3H]DPDPE from delta opioid receptor in guinea pig forebrain at 100 uM by beta plate scintillation counting. The procedure, abridged:
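Pooled guinea pig forebrain membranes, Tris·HCl pH 7.4 prep with 37 °C 45 min preincubation to remove endogenous ligands. 1 nM [3H]DPDPE, 315 µg membrane protein, 10 µM naloxone defines nonspecific binding; 90 min rt. Single 100 µM screen, 2% final DMSO. Glass fiber B filtration, scintillation counting. % activity = 100 − % control.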
On the technique in general: In a radioligand displacement assay an active substance lowers the binding of a labelled ligand.

The species named for test [2] is Cavia porcellus. The test can be described thus: Displacement of [3H]DAMGO from mu opioid receptor in guinea pig forebrain at 100 uM by beta plate scintillation counting. The procedure, abridged:
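Guinea pig forebrain membranes (pooled, homogenized in 50 mM Tris·HCl pH 7.4, preincubated 37 °C 45 min to strip endogenous ligands, washed). 1 nM [3H]DAMGO, 315 µg protein, nonspecific binding with 10 µM naloxone; 90 min rt. Compound at 100 µM in 2% final DMSO. Filtration onto glass fiber B mats. % activity = 100 − % control, specific binding.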

The species named for test [3] is Cavia porcellus. The test can be described thus: Displacement of [3H]U69593 from kappa opioid receptor in guinea pig cerebellum at 100 uM by beta plate scintillation counting. It counts as tissue-based. The procedure, abridged: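 Pooled guinea pig cerebellum membranes (Tris·HCl pH 7.4, endogenous ligands removed at 37 °C 45 min). 1 nM [3H]U69593, 190 µg protein, 10 µM naloxone for nonspecific binding; 90 min rt. Tested up to 100 µM, 2% final DMSO. Filtration onto glass fiber B mats presoaked in 0.01% polyethylenimine; % activity from specific binding.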

A short description of test [4]: Displacement of [3H]DPDPE from delta opioid receptor in guinea pig forebrain by beta plate scintillation counting. More on the design: species or system Cavia porcellus. The procedure, abridged:
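Delta binding on pooled guinea pig forebrain membranes with 1 nM [3H]DPDPE, 315 µg protein, 10 µM naloxone for nonspecific binding; 90 min rt, filtration onto glass fiber B mats. Concentration-response over 11 treatment levels, 2% final DMSO. IC50 and Ki from nonlinear least-squares fitting, model testing by ANOVA.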

The species entered for test [5] is Cavia porcellus. The test can be described thus: Selectivity for guinea pig delta opioid receptor over guinea pig mu opioid receptor.
The species entered for test [6] is Cavia porcellus. As to the kind of experiment: Selectivity for guinea pig delta opioid receptor over guinea pig kappa opioid receptor.
Test [7] can be described thus: Displacement of [3H]DAMGO from mu opioid receptor in guinea pig forebrain by beta plate scintillation counting.
Test [8] can be described thus: Displacement of [3H]U69593 from kappa opioid receptor in guinea pig cerebellum by beta plate scintillation counting.

The inhibition is the relative decrease from the control value, in per cent. On to `O=C1N/C=C/c2ccc(c(Br)c2)Oc2cc(ccc2OS(=O)(=O)O)CCNC(=O)/C(=N/O)C(O)c2cc(Br)c(c(Br)c2)Oc2cc(cc(Br)c2O)C/C1=N\O` (stereo not given), for which the inhibition in the test filed under Cavia porcellus [1] amounted to 86%; in the test filed under Cavia porcellus [2] it was 39%. In the test listed under Cavia porcellus [3], the outcome was inactive.

As usually defined, the IC50 is the point on the concentration scale where inhibition reaches its midpoint. Read a low IC50 as higher potency. Broadly, the Ki is the dissociation constant of the complex between target and ligand, obtained from inhibition or displacement. Higher therefore signals weaker binding. Consider `O=C1NCC(O)c2ccc(c(Br)c2)Oc2cc(ccc2O)CCNC(=O)/C(=N/O)C(O)c2cc(Br)c(c(Br)c2)Oc2cc(cc(Br)c2OS(=O)(=O)O)C/C1=N\O` (stereo not given) [BASTADIN 26], for which, in test [4], the IC50 is 206 nM and the Ki was 100 nM. Moreover, in the test filed under Cavia porcellus [2], the inhibition result was “inactive”. The outcome in the test filed under Cavia porcellus [3] was inactive. For the same compound, the Selectivity ratio in the test listed under Cavia porcellus [5] is above 1000. Also, in the test filed under Cavia porcellus [6], the Selectivity ratio was above 1000.

Consider `O=C1N/C=C/c2ccc(c(Br)c2)Oc2cc(ccc2OS(=O)(=O)O)CCNC(=O)/C(=N/O)Cc2cc(Br)c(c(Br)c2)Oc2cc(cc(Br)c2O)C/C1=N\O`, for which the figures for the inhibition in the test filed under Cavia porcellus [1] and in the test listed under Cavia porcellus [2] were 87% and 57%, respectively. In the test listed under Cavia porcellus [3], the result was inactive.

Turning to `C=CCN1CC[C@]23c4c5ccc(O)c4O[C@H]2C(=O)CC[C@@]3(O)[C@H]1C5` [NALOXONE], the Ki in test [4] was 30 nM; in test [7] it was 3.9 nM; in test [8] it was 2.6 nM.
